Most compounds without a hit are left out; they make up all but 3.8% or so of the library.
HSF-1 act – increases HSF-1 driven luciferase reporter signal. NIH3T3-HGL HSF-1 luciferase reporter, MG132, 8 h; 100% = twice DMSO control signal. activation, % at 9 µM. 300,000 compounds, 1.7% hits. AID 504408;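 active = mean replicate activation of at least 50% with a set share of replicates each reaching 50%; inconclusive = only one of those two conditions met; inactive = mean below 50% and too few replicates reaching it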
HSP90 inh – inhibitors of HSP90 luciferase refolding in rabbit reticulocyte lysate; luciferase refolding luminescence, 3 h; AID 1789; 290,000 compounds, 0.91% hits; inhibition, % at 5.6 µM;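 active = inhibition above the screen-wide mean plus 3 SD, computed separately per campaign, cut at about 16% in these data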;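 also: inhibitors lower the luminescence because luciferase stays unfolded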
Lipid droplet – hepatic lipid droplet formation modulation. AML12 mouse hepatocytes, oleate lipid droplets, BODIPY imaging. 240,000 compounds, 0.4% hits. AID 1656. inhibition, % at 6.5 µM;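 active = lipid droplet intensity inhibited by at least 50%, with more than 500 cells counted; inconclusive = wells with under 300 cells, treated as cytotoxic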
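System: AML12 hepatocytes (mouse). Probe or stimulus: oleic acid at 100 µM to induce lipid droplet formation. Times: overnight treatment with compound plus oleate. Detection: Image-based BODIPY and DAPI two-channel analysis. Evaluation: percent inhibition of filter-corrected integrated lipid droplet intensity per well.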
HSF1 inh – HSF1 inhibition | NIH3T3-HGL HSE-luciferase, MG132-induced, luminescence 8 h; active compounds read low | activity change, negative = inhibition, % at 7.5 µM (by protocol) | 300,000 compounds, 0.77% hits;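 active = more than half of replicate wells show activity change below -50%, luminescence cut by over half; inconclusive = some wells, but at most half, below -50%; inactive = no replicate well below -50%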;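 also: luciferase reports HSF-1 transcriptional activity via heat shock element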
HCV NS3 hel inh – inhibitors of Hepatitis C virus NS3 helicase. NS3 helicase DNA unwinding, Cy5 molecular beacon fluorescence. inhibition, % at 10.9 µM. 290,000 compounds, 0.56% hits. AID 1800;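 active = inhibition above the mean of all tested compounds plus 3 SD, set per campaign, cut at about 35% in these data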
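Test system: hepatitis C virus NS3 helicase domain fragment enzyme. Also added: annealed dual-labelled DNA beacon duplex, ATP-started. Timing: 60 min unwinding reaction at 25 °C after ATP addition. Technique: Cy5 fluorescence. Measure: % inhibition of unwinding.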
Numbers stand for hits; - = inactive; ? = inconclusive; . = no result shown.

SMILES	HSF-1 act	HSP90 inh	Lipid droplet	HSF1 inh	HCV NS3 hel inh
O=C(N/N=C/C(Br)=C/c1ccccc1)C(O)c1ccccc1 (stereo not drawn)	61	-	-	-	-
O=C(CSCc1ccccc1)NNc1c(F)c(F)cc(F)c1F	-	-	-	-	-
Oc1[nH]c(N=C2N=c3ccccc3=N2)c2ccccc12	288	-	-	-	-
Cc1oc(-c2ccccc2Cl)nc1CS(=O)CC(=O)NC1CC1 (stereo not drawn)	-	-	-	-	-
COc1ccc(NC(=O)C2C(=O)NC3(C)CC2c2ccccc2O3)cc1 (stereo not drawn)	-	-	.	-	-
CC(=O)c1ccc(C(=O)Nc2ccc3c(c2)C(=O)NC3=O)cc1	-	-	-	-	-
Cc1ccc2c(c1)N(Cc1ccc3c(c1)OCO3)C(=O)C(C)O2 (stereo not drawn)	-	-	.	-	-
CC1(C)CC(=O)C2=C(C1)c1c(ccc3ccccc13)NC2c1ccc(C(=O)O)cc1 (stereo not drawn)	-	-	-	-	-
Cc1ccc(O)c(NC(=O)c2onc(C)c2Cl)c1	155	-	-	-	-
CSc1cc(-c2ccco2)oc1C(=O)c1ccco1	51	.	.	-	.
COc1cc(OC)cc(-c2nnc(Sc3ccc(C=O)cc3[N+](=O)[O-])o2)c1	142	-	.	-	-
CC(Oc1ccccc1)C(=O)N=C1SC2CS(=O)(=O)CC2N1c1cccc(F)c1 (stereo not drawn)	-	-	-	-	-
CS(=O)(=O)N(CC(=O)N1CCN(Cc2ccccc2)CC1)c1ccccc1Br	-	-	-	-	-
O=C(NCCN1CCCCC1)Nc1ccccc1Cl	-	-	-	-83	-
Cc1c(NC(=O)C(C)OC(=O)C23CC4CC(CC(Br)(C4)C2)C3)c(=O)n(-c2ccccc2)n1C (stereo not drawn)	-	-	-	-	-
O=C(CN1C(=O)NC2(CCCc3ccccc32)C1=O)Nc1cccc(S(=O)(=O)N2CCCCC2)c1 (stereo not drawn)	58	-	-	-	-
CN(CC(=O)Nc1ccc(N2CCOCC2)cc1)CC(=O)Nc1ccc(N2CCOCC2)cc1	-	-	-	-	-
O=C(COC(=O)C1CCCCC1)Nc1cc([N+](=O)[O-])ccc1F	-	-	-	-	-
O=C(NNC(=O)c1cc2ccccc2cc1O)c1cccs1	-	-	.	-	-
CC(=O)NCCCOc1ccc([N+](=O)[O-])cc1Cl	55.6	-	-	-	-
Cc1ccc(S(=O)(=O)CCc2nc3ccccc3[nH]2)cc1	-	-	-	-	-
O=C(OC1CCCCC1)c1ccc2c(c1)C1C=CCC1C(C(=O)O)N2 (stereo not drawn)	.	-	-	.	40
Cc1c(CCO)c(=O)[nH]n1S(=O)(=O)c1ccc([N+](=O)[O-])cc1	-	-	-	-	-
Clc1ccc(SCc2csc(N3CCOCC3)n2)cc1	72	-	-	-	-
Cc1cccc(NC(=O)c2sc3nc(-c4ccc(F)cc4)cn3c2C)n1	-	-	.	-	-
SMILES	HSF-1 act	HSP90 inh	Lipid droplet	HSF1 inh	HCV NS3 hel inh
CC(=O)C1=C(C)OC2(O)c3ccccc3C(=O)C12O (stereo not drawn)	59	-	-	-	-
O=C1C(=Nc2cccc(Cl)c2)CC(c2ccc(Cl)cc2)N1c1cccc(Cl)c1 (stereo not drawn)	-	-	-	-	-
S=C(Nc1ccc(Cl)cc1)c1nc2ccccc2[nH]1	-	-	-	-	-
O=C(Nc1ccc(N2CCN(C(=O)c3ccccc3)CC2)cc1)c1ccc([N+](=O)[O-])o1	111	-	-	-	-
CCc1ccc(C(=O)NC(CCSC)C(=O)OC)cc1 (stereo not drawn)	-	-	-	-81	-
NC(=O)c1ccc(NC(=O)C#Cc2ccccc2)cc1	61	-	-	-	-
Cc1ccc(-c2noc(CCCC(=O)NCC3CCCO3)n2)cc1 (stereo not drawn)	-	-	-	-	-
O=C(Cc1ccccc1[N+](=O)[O-])NCc1ccc(Cl)cc1	-	-	-	-	-
O=C(Nc1ccccc1)c1cccc(N2C(=O)C3C4CC(C(Br)C4Br)C3C2=O)c1 (stereo not drawn)	-	-	-	-	-
O=C(CSc1nnc(-c2cccnc2)o1)Nc1cccc(F)c1	-	.	.	-	.
O=C(/C=C/c1cccc([N+](=O)[O-])c1)n1cnc2ccccc21	231	-	-	-	-
Cc1ccc(/C=C2/NC(=O)N(c3ccccc3)C2=O)o1	-	-	.	-	-
Cc1ccc2c(CN3CCN(S(=O)(=O)/C=C/c4ccccc4)CC3)cc(=O)oc2c1	78	-	-	-	-
NS(=O)(=O)c1cccc(NC(=O)CC23CC4CC(C2)CC(CC(=O)Nc2cccc(S(N)(=O)=O)c2)(C4)C3)c1	-	-	-	-	-
C=CCC1(C(=O)NCCO)CCN(C(=O)OC(C)(C)C)CC1	-	-	-	-84	-
CCc1ccc(NC(=S)Nc2cc(OC)c(NC(=O)C(C)C)cc2OC)cc1	-	-	-	-	-
COc1cccc(OC)c1NC(=O)CN1CCN(C)CC1	-	-	.	-	-
CN(CCOC(=O)CN1C(=O)c2ccccc2C1=O)C1=NS(=O)(=O)c2ccccc21	-	-	-	-	-
COc1ccc(S(=O)(=O)Nc2cc3c4c(oc3c3ccccc23)CCCC4=O)cc1	56	-	-	-	-
CCOc1ccc(C(=O)N2CCCC2)cc1	-	-	-	-	-
Oc1[nH]c2ccccc2c1N=Nc1c(F)c(F)c(C(F)(F)F)c(F)c1F	-	-	.	-	-
CC(=O)N(c1ccc2oc(=O)sc2c1)S(=O)(=O)c1cccs1	-	-	.	-	-
CCOC(=O)c1c(NC(=O)CC2SC(N)=NC2=O)sc2c1CCC(C)C2 (stereo not drawn)	-	59	-	-	-
COc1cc(NC(=O)c2ccc([N+](=O)[O-])o2)ccc1NC(=O)c1ccco1	124.9	-	-	-	-
Cc1nnc(N/N=C/c2ccco2)n1N	55.7	-	-	-	-
SMILES	HSF-1 act	HSP90 inh	Lipid droplet	HSF1 inh	HCV NS3 hel inh
c1ccc2c3c([nH]c2c1)CCNC3	162	-	-	-	-
CCc1ccc2c(c1)/C(=C/C(=O)c1cccs1)C(=O)N2	-	-	.	-	-
Clc1cc(Cl)c2nc(N3CCOCC3)sc2c1	-	-	-	-	-
O=C(Cc1ccc2c(c1)CCCC2)Nc1ccc2ccccc2c1	57	-	-	-	-
Cc1ccccc1N1CCN(CC(=O)Nc2nc(C)c(C(=O)N(C)C)s2)CC1	-	-	-	-	-
C/C(=C\c1ccc(Br)cc1)C(=O)c1c(C)cc(C)[nH]c1=O	-	-	-	-	-
COC(=O)C(=Cc1ccc(-c2ccsc2C(=O)OC)o1)C(=O)OC	-	-	-	-	-
